Measured values from publication PMC8501684 (International Journal for Parasitology: Drugs and Drug …, 2021).

Tests used:
[1] = system: Naegleria fowleri ATCC® 30808™ trophozoites; experiment: In vitro activity assay; format: cell-based; conditions: for N. fowleri ATCC® 30808™ SI (CC50/IC50): selectivity index, CC50 J774A.1 / IC50 ATCC 30808
Summary of the method: (§1)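 Both strains were grown axenically at 37 °C in 2% Bactocasitone with 10% FBS, penicillin G and streptomycin. Trophozoites from a 2*10^5 cells/ml stock were seeded in duplicate with serial compound dilutions in the same medium, plus a medium-only negative control. AlamarBlue (10% of medium volume) was added for 48 h at 37 °C with slight agitation, read at 570 nm […] with a 630 nm reference. Inhibitory concentrations came from non-linear regression; experiments were done in triplicate and averaged.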

[2] = system: Naegleria fowleri ATCC® 30215™ trophozoites; experiment: In vitro activity assay; format: cell-based; conditions: for N. fowleri ATCC® 30215™ SI (CC50/IC50): selectivity index, CC50 J774A.1 / IC50 ATCC 30215
Summary of the method: as §1

Cytotoxicity assay = format: cell-based; conditions: mouse, J774A.1 murine macrophage cells
Summary of the method: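 J774A.1 macrophages were kept in DMEM with 10% FBS and 10 μg/mL gentamicin at 37 °C, 5% CO2. Cells from a 10^5 cells/ml stock got a range of compound concentrations plus AlamarBlue (10% of medium volume), with a medium-only negative control. Incubation was 24 h at 37 °C in 5% CO2, and CC50 was derived from the read-out.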

[3] = ref Tian et al., 2016; cited from earlier work
[4] = various species plasma; ref Tian et al., 2016; cited from earlier work

IC50 ([1]; Naegleria fowleri, ATCC30808, 48 h, read-out: N. fowleri ATCC® 30808™ IC50) [nM] | IC50 ([2]; Naegleria fowleri, ATCC30215, 48 h, read-out: N. fowleri ATCC® 30215™ IC50) [nM] | Structure (SMILES) | N. fowleri ATCC® 30808™ SI (CC50/IC50) [1] | N. fowleri ATCC® 30215™ SI (CC50/IC50) [2] | CC50 at 24 h (Cytotoxicity assay) [nM] | half-life [3] | pharmacokinetic profile [3] | tissue distribution [3] | protein binding to plasma [4]
121 ± 32 | 166 ± 26 | C[C@@H]1[C@H](O)[C@@H](C)/C=C/C=C/C=C/C=C/C=C/C=C/C=C/[C@H](O[C@@H]2O[C@H](C)[C@@H](O)[C@H](N)[C@@H]2O)C[C@@H]2O[C@](O)(C[C@@H](O)C[C@@H](O)[C@H](O)CC[C@@H](O)C[C@@H](O)CC(=O)O[C@H]1C)C[C@H](O)[C@H]2C(=O)O [Amphotericin B] | ≥1652.893 | ≥1204.819 | ≥ 200000 | – | – | – | –
– | – | CCCCC1OC(=O)c2cc(Br)ccc21 (stereo not drawn) [Br-NBP, 3-butyl-6-bromo-1(3H)-isobenzofuranone] | – | – | – | short half-life | good dose-linear pharmacokinetic profile | wide tissue distribution | different degree protein binding to various species plasma
– | – | CCCCCCCCCCCCCCCCOP(=O)([O-])OCC[N+](C)(C)C [Miltefosine] | 3.301 | 1.568 | 128000 ± 8850 | – | – | – | –
